Measured values as given in ChEMBL document CHEMBL1150117, “Two new subergane-based sesquiterpenes from a Taiwanese Gorgonian coral Subergorgia suberosa” (2002).
≈ marks a conversion by molar mass, not a printed value.

Assays:
HeLa = assay: Cytotoxicity against human HeLa cells after 4 hrs by MTT assay; type: functional; details: read-out: ED50 (the source's name)
Summary of the method: (§1)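 KB and HeLa cells from ATCC; growth inhibition read by MTT colorimetric method; ED50 in μg/mL.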

KB = assay: Cytotoxicity against human KB cells after 4 hrs by MTT assay; type: functional; details: read-out: ED50 (the source's name); summary of the method: as §1

CC(=O)O[C@H]1C[C@H](C)[C@H]2CC[C@]3(C)C=C(C(=O)O)[C@@H](C)[C@]123
EC50 (HeLa): > 10 µg/mL
EC50 (KB): > 10 µg/mL

COC(=O)C1=C[C@@]2(C)CC[C@@H]3[C@@H](C)C[C@H](OC(C)=O)[C@@]32[C@@H]1C
EC50 (HeLa): > 10 µg/mL
EC50 (KB): > 10 µg/mL

C[C@@H]1C(C(=O)O)=C[C@@]2(C)CC[C@@H]3[C@@H](C)C[C@H](O)[C@@]132
EC50 (HeLa): > 10 µg/mL
EC50 (KB): > 10 µg/mL

C[C@@H]1C(CO)=C[C@@]2(C)CC[C@@H]3[C@@H](C)CC[C@@]132 [SUBERGORGIOL]
EC50 (HeLa): > 10 µg/mL
EC50 (KB): > 10 µg/mL

COC(=O)C1=C[C@@]2(C)CC[C@@H]3[C@@H](C)CC(=O)[C@@]32[C@@H]1C [SUBERGORGIC ACID METHYL ESTER]
EC50 (KB): 4.3 µg/mL (≈ 16.4 µM)

C[C@@H]1CC(=O)[C@@]23[C@@H](C)C(C(=O)O)=C[C@]2(C)CC[C@@H]13 [SUBERGORGIC ACID]
EC50 (HeLa): > 10 µg/mL
EC50 (KB): > 10 µg/mL
